About 1,200 (48%) of roughly 2,500 compounds were called active. The set was probably picked from earlier hits. This is one part of the list. Unmarked numbers belong to inactive results.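 Rule for the calls: active = mean activation above the low control average plus 3 SD, as set in the primary screen (cut at about 12% in these data); inactive = the rest.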
Molecular target: Troponin I, cardiac muscle (Homo sapiens) + Troponin T, cardiac muscle (Homo sapiens) + Troponin C, slow skeletal and cardiac muscles (Homo sapiens) (UniProt P19429+P45379+P63316)
Assay: cardiac RTF calcium sensitivity activators, confirmation, biochemical, IANBD-TnC fluorescence, triplicate (AID 504383);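 note: 0% = DMSO at 0.472 mM calcium and 100% = DMSO at 2.9 mM calcium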
Conditions: IANBD-labeled cardiac RTF, Ca2+ sensitivity fluorescence; at 7.2 µM; hits give high values; scaled from EC20 to saturating calcium; tested at EC20 calcium, 0.472 mM
How it was run: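 System: Labelled thin filament complex | Technique: Filament fluorescence intensity | Benchmarks: Low control EC20 calcium, high control EC100 calcium | Timing: 15 min at 25 °C | Compound dosing: One dose, 7.2 µM nominal | Probe or stimulus: Ca2+ 0.472 mM, EC20 level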

| Structure (SMILES) | activation |
| --- | --- |
| CCCCc1ccc(NC(=O)c2cnccn2)cc1 | 22.1% (active) |
| COC(=O)C1=COC(C)C2CN3CCc4c([nH]c5cc(OC)c(OC)cc45)C3CC12 (stereo unspecified) | 15.2% (active) |
| COc1cccc(/C(O)=C/c2nc3ccc(C(=O)NCCc4cccc(C)c4)cc3[nH]c2=O)c1 | 9.81% |
| CCN1CCc2c(sc(NC(=O)c3ccc(S(=O)(=O)N(C)c4ccccc4)cc3)c2C(=O)NC)C1 | 10.6% |
| O=C1CC(c2ccccc2)=NN1c1ccc([N+](=O)[O-])cc1 | 10.7% |
| N=C1c2ccccc2CN1c1ccc(S(=O)(=O)N2CCCCC2)cc1 | 49.2% (active) |
| CCc1ccc(/C=C2\Oc3c(ccc(O)c3CN3CCN(C)CC3)C2=O)cc1 | 8.07% |
| CCOc1cccc2c1OC1(C)CC2NC(=O)N1c1cccc(C(=O)NCc2ccccn2)c1 (stereo unspecified) | 5.07% |
| CN(C)c1ccc(/C=C/c2nc3ccccc3c(=O)n2-c2ccc(C(=O)O)cc2)cc1 | 2.26% |
| O=C(O)c1cccc2c1-c1c(cccc1[N+](=O)[O-])C2 | 1890% (active) |
| COc1ccccc1N=Cc1c(C)c(C#N)c2[nH]c3ccccc3n2c1=O | 1.91% |
| COc1cccc(OC)c1C(=O)NNC(=O)c1ccccc1-n1cccc1 | -0.16% |
| COc1cc(OC)c(OC)cc1/C=C/C(=O)c1ccc(NS(=O)(=O)c2ccc(C)cc2)cc1 | 8.63% |
| Clc1cccc(C[n+]2cc(-c3ccccc3)n3c2CCC3)c1 | 4.21% |
| Cc1nn(C)c(NC(=O)c2ccccc2Cl)c1Cl | 59.1% (active) |
| CCC(CO)[n+]1c(C)cc(/C=C2\Sc3ccccc3N2Cc2ccccc2)cc1C (stereo unspecified) | 3.94% |
| CCOc1cc(C#N)ccc1OCC(=O)N1CCc2ccccc2C1 | 12.3% (active) |
| COc1ccc(/C=C/C(=O)NC(=S)Nc2ccc(C(=O)O)cc2)cc1 | 55.3% (active) |
| O=c1[nH][nH]c(C(F)(F)F)c1C=NCc1ccccc1Cl | 33.6% (active) |
| CCCNC(=O)c1ccc(N2CCC3(CC2)CC(c2cccc(Br)c2)=NO3)c(NC(=O)c2cccc(C)c2)c1 | 9.93% |
| CC[n+]1c(/C=C/C=C/N(C(C)=O)c2ccccc2)sc2ccccc21 | 135% (active) |

| Structure (SMILES) | activation |
| --- | --- |
| COc1ccccc1N1CCN(C(=O)CCC(=O)O)CC1 | 4.12% |
| CS(=O)(=O)c1ccc(C(=O)OCC(=O)Nc2cccnc2Cl)cc1[N+](=O)[O-] | 13.1% (active) |
| CC(C)Cn1c(N)c(C(=O)COC(=O)c2cc(F)cc(F)c2)c(=O)n(C)c1=O | 225% (active) |
| O=C1c2ccccc2C(=O)N1CC1=NCCc2ccccc21 | 11.2% |
| CCOc1ccccc1C(=O)NN1C(=O)CCC1=O | 23.7% (active) |
| COc1ccc(/C=N/NC(=O)C(Cc2c[nH]c3ccccc23)NC(=O)OCC(C)C)cc1[N+](=O)[O-] (stereo unspecified) | 7.99% |
| CCOC(=O)Cn1c(=O)c(-c2cc(Br)ccc2N)nc2ccccc21 | 16.6% (active) |
| CCCCOc1cccc(C2C(C(=O)c3cccs3)=C(O)C(=O)N2Cc2cccnc2)c1 (stereo unspecified) | -3.36% |
| CCN(C(=O)c1cc2ccccc2oc1=O)c1ccccc1 | 8.22% |
| CCOC(=O)c1sc(N)c(C#N)c1COC(=O)CNC(=O)c1cc(OC)c(OC)c(OC)c1 | 67.4% (active) |
| COc1ccc(/C=C2\Oc3cc(OCC(=O)N4CCC[C@H]4CO)ccc3C2=O)c(OC)c1 | 13.8% (active) |
| NC(=O)CC[C@@H]1NC(=O)[C@H](Cc2ccc(O)cc2)NC(=O)c2cc([N+](=O)[O-])cc(F)c2OCC[C@@H](C(N)=O)NC1=O | 0.64% |
| O=[N+]([O-])c1ccc(N2N=C(c3ccccc3)CC2c2ccccc2O)cc1 (stereo unspecified) | 127% (active) |
| O=C(c1ccc2c(=O)n3c(nc2c1)CCCCC3)N1CCN(c2cccc(Cl)c2)CC1 | 0.38% |
| Cc1noc(NS(=O)(=O)c2ccc(NC(=O)CSc3nc4c(cc3C#N)CCC4)cc2)c1C | 12.5% (active) |
| O=C(CSCc1c(F)cccc1Cl)Nc1ccccc1C(=O)N1CCOCC1 | 11.5% |
| CN(C)c1ccc2nc3c(=O)[nH]c(=O)nc-3n(CC(O)C(O)C(O)CO)c2c1 (stereo unspecified) | 10.2% |
| O=C(Cc1ccccc1)Nn1c(O)c(/C=C2\C=Nc3ccccc32)sc1=S | 87.3% (active) |
| N#C/C(=C\C=C\c1ccccc1)c1nc(-c2ccc3c(c2)OCO3)cs1 | 7.13% |
| CC(C)c1ccc(C2c3[nH]c4ccccc4c3C[C@H]3C(=O)N(c4ccccc4C(=O)N4CCC(C(=O)O)CC4)C(=O)N23)cc1 (stereo partly specified) | 12% (active) |
| CN1/C(=C\C=C2/SC(=S)NC2=O)C(C)(C)c2ccccc21 | 10.1% |

| Structure (SMILES) | activation |
| --- | --- |
| Cc1ccc(/C=C2/SC(=O)NC2=S)o1 | 29.6% (active) |
| O=C1CCC[C@@H]2Cc3nc4ccc(O)cc4cc3[C@@H]3CCN1[C@H]23 | 3.13% |
| CCc1ccc2c(COC(=O)CNS(=O)(=O)c3ccc(NC(C)=O)cc3)cc(=O)oc2c1 | 34.8% (active) |
| Cc1cc(Cl)ccc1OCC(=O)Nc1nc(-c2cccs2)cs1 | -1.8% |
| CCCc1cc(=O)[nH]c(SCC)n1 | 11.7% (active) |
| O=C(NCCCN1CCCC1=O)c1cccc(S(=O)(=O)Nc2ccc(Br)cc2)c1 | 10% |
| CCOc1ccc(CCNC(=O)c2ccc(CNS(=O)(=O)c3ccccc3)cc2)cc1OCC | 4.87% |
| CN1CC=C2C(C#N)=C(N)C(C#N)(C#N)[C@H](c3ccoc3)[C@H]2C1 | 62.5% (active) |
| Nc1ccc2nc3c(=O)[nH]c(=S)[nH]c3nc2c1 | 28.7% (active) |
| Cc1cc(/C=N/NC(N)=S)c(O)c(/C=N/NC(N)=S)c1 | 480% (active) |
| CCN(CC)c1ccc(/C=C(\C#N)C(=O)c2ccc(Br)cc2)cc1 | 3.52% |
| CCOC(=O)C1CCCN(C2=NC(=O)/C(=C/c3ccc(N(C)C)cc3)S2)C1 (stereo unspecified) | 8.97% |
| O=C1c2cccc3c(N4CCCCC4)ccc(c23)C(=O)N1c1cccc(O)c1 | 33.3% (active) |
| Cc1ccc(N=Nc2c(O)n(CN3CCOCC3)c3ccccc23)cc1 | 35.8% (active) |
| C/C(=N\Nc1nccnc1Cl)c1ccc(Cl)c(Cl)c1 | 5.84% |
| O=C(NC1CCCCC1)c1cccc2c1C(=O)c1ccc(N3CCCC3)cc1S2(=O)=O | 87.8% (active) |
| CCOC(=O)c1sc2nc(C)nc(SCC(=O)NC3CCS(=O)(=O)C3)c2c1C (stereo unspecified) | 32.3% (active) |
| O=C(CCSc1nnc(-c2ccco2)o1)Nc1ccccc1 | 69% (active) |
| CCCNC(=O)C12CCC(C)(C(=O)C1Br)C2(C)C (stereo unspecified) | 12.4% (active) |

Reference: PubChem BioAssay AID504383 (The Scripps Research Institute Molecular Screening Center, 2011)
